In ChEMBL document CHEMBL1147350, “Sesquiterpene-derived metabolites from the deep water marine sponge Poecillastra sollasi” (J Nat Prod, 1993):
In brackets after ≈: the same amount, converted by molar mass.

Assays:
Candida albicans = test: Antifungal activity against Candida albicans ATCC 44506 after 24 hrs by standard microdilution broth technique; format: functional; conditions: ATCC 44506, 24 h
Procedure, shortened: (§1)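 Broth microdilution MIC in 50 μl total volume. C. albicans ATCC 44506 grown in Sabouraud dextrose broth at 37° for 24 h; Cr. neoformans ATCC 32045 in Emmon's modification of Sabouraud dextrose broth at 37° for 48 h. MIC taken as lowest drug concentration giving complete growth inhibition.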

Cryptococcus neoformans = test: Antifungal activity against Cryptococcus neoformans ATCC 32045 after 48 hrs by standard microdilution broth technique; format: functional; conditions: ATCC 32045, 48 h; procedure, shortened: as §1
P388 = test: Cytotoxicity against mouse P388 cells by MTT assay; format: functional, cell-based
A549 = test: Cytotoxicity against human A549 cells by MTT assay; format: functional, cell-based
[1] = Displacement of [125I]angiotensin 2 from angiotensin 2 receptor in rat aorta smooth muscle cell membrane by genesys gamma counting
Procedure, shortened: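 Duplicate tubes: 0.88 nM (final) [125I]angiotensin II, membranes 75–125 μg/ml protein, 3 h at 25°; nonspecific with 1 μM unlabeled angiotensin II. GF/C filtration, gamma counting, nonlinear regression.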

Structure (SMILES)	MIC (Candida albicans) [µg/mL]	MIC (Cryptococcus neoformans) [µg/mL]	IC50 (P388) [µg/mL]	IC50 (A549) [µg/mL]	IC50 [1] [µM]
CC1=CC(=O)CC(C)(CC[C@]2(C)C(C)=CCC[C@H]2C)O1 (some centres undefined) [SOLLASIN E]	25 (≈ 90.4 µM)	25 (≈ 90.4 µM)			
CC1=CCC[C@@H](C)[C@]1(C)CC/C(C)=C/C(=O)N[C@@H]1CCCNC1=O [SOLLASIN B]	125 (≈ 376 µM)	31.2 (≈ 93.8 µM)	6 (≈ 18 µM)	17 (≈ 51.1 µM)	
COc1cc(/C=C(\C)CC[C@]2(C)C(C)=CCC[C@H]2C)oc(=O)c1 [SOLLASIN D]			5.5 (≈ 17.4 µM)	11.3 (≈ 35.7 µM)	42
CC1=CCC[C@@H](C)[C@]1(C)CC/C(C)=C/C(=O)N[C@@H]1CCCCNC1=O [SOLLASIN C]	31.2 (≈ 90 µM)	15.6 (≈ 45 µM)	8.4 (≈ 24.2 µM)	11 (≈ 31.7 µM)	63
